Data published in ChEMBL document CHEMBL5380845, “Going beyond Binary: Rapid Identification of Protein-Protein Interaction Modulators Using a Multifragment Kinetic Target-Guided Synthesis Approach” (J Med Chem, 2023).

Assay: Inhibition of GST-tagged mouse Mcl-1 (152 to 309 residues)/FITC-labelled Bim (unknown origin) protein protein interaction at 100 uM by fluorescence polarization method relative to control
Summary of the method: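 Single-point fluorescence polarization competition at 100 μM. GST-tagged mouse Mcl-1(152–309) (20 nM stock in PBS, 0.005% Tween 20) was mixed with the compound in PBS containing 25% DMSO and 0.005% Tween 20. FITC-Bim-BH3 (10 nM stock in PBS, 5% DMSO) was then added and shaken 3 min at room temperature. Polarization (mP) was read at ex 480/em 535 nm, and percent inhibition is relative to control.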

Row | Structure (SMILES) | inhibition [%]
1 | COc1cc(OC)cc(C(=O)S)c1 | < 5
2 | O=C(S)c1cccc2ccccc12 | < 5
3 | O=C(S)c1cccc([N+](=O)[O-])c1 | < 5
4 | O=C(S)c1ccc(OC(F)(F)F)cc1 | < 5
5 | [N-]=[N+]=NS(=O)(=O)c1ccc(CN2Cc3c(Cl)cccc3C(Sc3ccccc3)C2)cc1 (configuration not stated) | 25
6 | O=C(S)c1ccno1 | < 5
7 | COc1cc2c(cc1OC)C(O)N(CC(=O)O)CC2 (configuration not stated) | < 5
8 | [N-]=[N+]=NS(=O)(=O)c1ccc2ccc(S(=O)(=O)NCCSc3ccccc3)cc2c1 | 14
9 | CC1(C)CCN(c2ccc(C(=O)S)cc2)CC1 | < 5
10 | Cc1nc(-c2ccccc2)sc1C(=O)S | < 5
11 | O=C(S)c1ccco1 | < 5
12 | OC(=S)c1ccccc1 | < 5
